Columns and labels:
Assay type in all cases: physicochemical
[1] = Solvolytic stability of difluoro-dioxaborinins by 19F NMR in water/DMSO; conditions: for relative solvolytic stability (in words): comparison among Figure 2 / Table 1 compounds, 10% water/90% DMSO; for Stability (t1/2, h) 10% H2O/90% DMSO / Stability (t1/2, h) 90% H2O/10% DMSO: solvolysis half-life, 19F NMR, 25 °C; for Stability (t1/2, h) 10% H2O/90% DMSO: 10% H2O/90% DMSO (5.55 M H2O); for Stability (t1/2, h) 90% H2O/10% DMSO: 90% H2O/10% DMSO (50 M H2O); for Fold increase in stability (90% to 10% H2O): solvolysis in 5.5 M H2O vs. 50 M H2O; for times more resistant to solvolysis than 1: in 50 M H2O; for fold more rapid solvolysis than 5: determined in 5.55 M H2O
How it was run: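 Test compound was held in 10% or 90% aqueous DMSO, with aqueous portions in 1X PBS (pH 7.4, 10 mM), and 19F NMR spectra were integrated over time. The fraction of 19F on the test compound was taken as its integral divided by the sum of all fluoride integrals. Fractions versus time were fitted to P = exp(−k*t), and half-lives were derived from k.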

[2] = Optical properties; conditions: for Abs (nm) / Em (nm) / Extinction Coefficient (cm^−1M^−1) / Stokes Shift (nm): in methanol; for Quantum yield (%, in Methanol): quinine bisulfate as the reference
[3] = Water solubility judged by silica TLC with water as the mobile phase

Compound	solvolysis in the absence of water ([1]; 100% DMSO)	fraction decomposed at 110 min (one F-18 half-life) post i.v. injection ([1]; assuming the in vitro solvolysis rate translates in vivo)	relative solvolytic stability (in words) [1]	Stability (t1/2, h) 10% H2O/90% DMSO [1]	Stability (t1/2, h) 90% H2O/10% DMSO [1]	Fold increase in stability (90% to 10% H2O) [1]	Abs (nm) [2]	Em (nm) [2]	Extinction Coefficient (cm^−1M^−1) [2]	Stokes Shift (nm) [2]	water solubility (in words) [3]	times more resistant to solvolysis than 1 [1]	fold more rapid solvolysis than 5 [1]	Quantum yield (%, in Methanol) [2]	solvolysis half-life compared with F-18 nuclear decay half-life ([1]; Table 1 conditions)
CC1=CC(C)=[O+][B-](F)(F)O1 [Compound 1, 2,2-Difluoro-4,6-dimethyl-2H-1λ^3,3,2λ^4-dioxaborinine]	not observed	37%	second most rapid difluoro-dioxaborinin to undergo aqueous solvolysis	7.63 ± 0.18 h	2.73 ± 0.02 h	2.8 fold	279 nm	305 nm	9,180 cm^−1M^−1	26 nm	water solubility that allowed them to be resolved on silica TLC with water as the mobile phase	–	–	–	–
CC1=[O+][B-](F)(F)OC(C)=C1C [Compound 2, 2,2-Difluoro-4,5,6-trimethyl-2H-1λ^3,3,2λ^4-dioxaborinine]	–	–	–	53.9 ± 1.1 h	17.1 ± 0.7 h	3.2 fold	303 nm	307 nm	12,200 cm^−1M^−1	4 nm	water solubility that allowed them to be resolved on silica TLC with water as the mobile phase	6.2 times	–	–	–
CCC1=C(C)O[B-](F)(F)[O+]=C1C [Compound 3, 5-Ethyl-2,2-difluoro-4,6-dimethyl-2H-1λ^3,3,2λ^4-dioxaborinine]	–	–	–	53.9 ± 1.5 h	15.2 ± 0.5 h	3.5 fold	303 nm	306 nm	12,000 cm^−1M^−1	3 nm	water solubility that allowed them to be resolved on silica TLC with water as the mobile phase	5.6 times	–	–	–
CCOC(=O)CCC1=C(C)O[B-](F)(F)[O+]=C1C [Compound 6, Ethyl 3-(2,2-difluoro-4,6-dimethyl-2H-1λ^3,3,2λ^4-dioxaborinin-5-yl)propanoate]	–	–	–	24.6 ± 0.5 h	5.19 ± 0.15 h	4.7 fold	301 nm	307 nm	12,600 cm^−1M^−1	6 nm	water solubility that allowed them to be resolved on silica TLC with water as the mobile phase	1.9 times	–	–	–
COc1cc(/C=C/C2=CC(/C=C/c3ccc(OC(=O)c4c(F)cc(F)cc4F)c(OC)c3)=[O+][B-](F)(F)O2)ccc1OC(=O)c1c(F)cc(F)cc1F [Compound 9, ((1E,1′E)-(2,2-difluoro-2H-1λ^3,3,2λ^4-dioxaborinine-4,6-diyl)bis(ethene-2,1-diyl))bis(2-methoxy-4,1-phenylene) bis(2,4,6-trifluorobenzoate)]	–	–	–	11.9 ± 0.4 h	–	–	430 nm	512 nm	50,800 cm^−1M^−1	82 nm	–	–	33 fold	3.0%	–
COc1cc(/C=C/C2=CC(/C=C/c3ccc(OC(=O)CCN4C(=O)C=CC4=O)c(OC)c3)=[O+][B-](F)(F)O2)ccc1OC(=O)CCN1C(=O)C=CC1=O [Compound 10, ((1E,1′E)-(2,2-difluoro-2H-1λ^3,3,2λ^4-dioxaborinine-4,6-diyl)bis(ethene-2,1-diyl))bis(2-methoxy-4,1-phenylene) bis(3-(2,5-dioxo-2,5-dihydro-1H-pyrrol-1-yl)propanoate)]	–	–	–	16.0 ± 0.2 h	–	–	434 nm	509 nm	54,000 cm^−1M^−1	75 nm	–	–	24 fold	3.1%	–
CC1=CC(c2ccccc2)=[O+][B-](F)(F)O1 [Compound 14, 2,2-Difluoro-4-methyl-6-phenyl-2H-1λ^3,3,2λ^4-dioxaborinine]	–	–	least stable	4.46 ± 0.05 h	–	–	325 nm	328 nm	19,800 cm^−1M^−1	3 nm	–	–	–	–	> 1.83 h
CC1=C2CCCCC2=[O+][B-](F)(F)O1 [Compound 15, 2,2-Difluoro-4-methyl-5,6,7,8-tetrahydro-2H-1λ^3,2λ^4-benzo[e][1,3,2]dioxaborinine]	–	–	–	33.7 ± 1.1 h	6.75 ± 0.19 h	5.0 fold	303 nm	307 nm	12,000 cm^−1M^−1	4 nm	water solubility that allowed them to be resolved on silica TLC with water as the mobile phase	2.5 times	–	–	–
